According to PMC10984326 (Chemistry & biodiversity, 2023):

Legend:
[1] = system: 35404 cells; assay: MTT cell viability assay, patient-derived melanoma metastasized to brain; type: cell-based, human; details: read-out: Antiproliferative activity (IC50, μM) 35404 cells, 72 h treatment, up to 10 μM, mean±SD (n=4), IN = inactive
[2] = system: Human primary dermal fibroblasts; assay: MTT cell viability assay, non-cancerous fibroblasts; type: cell-based; details: IC50 of cancer cells compared with IC50 of human fibroblasts
In short: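 Primary dermal fibroblasts were grown in fibroblast basal medium with low-serum growth supplement at 37°C, 5% CO2. Cells were seeded at 2×10^3/well, and after 24 h were exposed for 72 h to test compound (DMSO solution, up to 10 μM) or 0.1% DMSO. MTT was added for 4 h and the formazan dissolved in DMSO, with absorbance at 540 nm. IC50 came from non-linear regression, and SI from comparing A375 and 35404 IC50s with fibroblast IC50.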

[3] = system: A375 cells; assay: Flow cytometry analysis of cell cycle; type: cell-based, human; details: for Cell cycle arrest: 5 x IC50; for Sub-G1 DNA content relative to control: 72 h, 5 x IC50 (7b 17.5 μM, 7c 21.5 μM), vs 0.2% DMSO
[4] = system: A375 cells; assay: Wound-healing; type: cell-based, human; details: for Inhibition of migration of A375 cells: after 20, 48 and 54 h, 7b 3.5 μM, 7c 4.3 μM

Structure (SMILES) | IC50 [1] [µM] | SI (selectivity index) [2] | Cell cycle arrest ([3]; 48 h and 72 h) | Sub-G1 DNA content relative to control [3] | Inhibition of migration of A375 cells [4] | Cell cycle arrest ([3]; 24 h) | DNA fragmentation (sub-G1 DNA) ([3]; 24 h, 5 x IC50 (17.5 μM)) | Wound surface area ([4]; 4 h of treatment, 3.5 μM (IC50), 0 h = 100%, control 76%) [%]
Cc1cc(C(=O)/C(=C\c2ccc(C)c(Cl)c2)c2ccc(C)c(Cl)c2)c(C(=O)N2CCCCC2)c(=O)[nH]1 [Compound 7g, (Z)-4-(2,3-bis(3-chloro-4-methylphenyl)acryloyl)-6-methyl-3-(piperidine-1-carbonyl)pyridin-2(1H)-one] | 0.4 ± 0.2 | >20 | – | – | – | – | – | –
COc1ccc(/C=C(\C(=O)c2cc(C)[nH]c(=O)c2C(=O)N2CCCCC2)c2ccc(OC)c(C)c2)cc1C [Compound 7c, (Z)-4-(2,3-bis(4-methoxy-3-methylphenyl)acryloyl)-6-methyl-3-(piperidine-1-carbonyl)pyridin-2(1H)-one] | – | >2 | substantial G1 arrest | statistically significant increases | statistically significant inhibition of migration | – | – | –
Cc1cc(C(=O)/C(=C\c2cccc(F)c2)c2cccc(F)c2)c(C(=O)N2CCCCC2)c(=O)[nH]1 [Compound 7b, (Z)-4-(2,3-bis(3-fluorophenyl)acryloyl)-6-methyl-3-(piperidine-1-carbonyl)pyridin-2(1H)-one] | – | – | substantial G1 arrest | statistically significant increases | statistically significant inhibition of migration | transient G2 and/or M phase arrest | Statistically significant DNA fragmentation | 93
